Experiment [1] has as its target 5-hydroxytryptamine receptor 1B (Rattus norvegicus) (UniProt P28564).
Experiment [2] addresses T1, 5-hydroxytryptamine receptor 2C (Homo sapiens) (UniProt P28335).
T1 sequence (whole entry): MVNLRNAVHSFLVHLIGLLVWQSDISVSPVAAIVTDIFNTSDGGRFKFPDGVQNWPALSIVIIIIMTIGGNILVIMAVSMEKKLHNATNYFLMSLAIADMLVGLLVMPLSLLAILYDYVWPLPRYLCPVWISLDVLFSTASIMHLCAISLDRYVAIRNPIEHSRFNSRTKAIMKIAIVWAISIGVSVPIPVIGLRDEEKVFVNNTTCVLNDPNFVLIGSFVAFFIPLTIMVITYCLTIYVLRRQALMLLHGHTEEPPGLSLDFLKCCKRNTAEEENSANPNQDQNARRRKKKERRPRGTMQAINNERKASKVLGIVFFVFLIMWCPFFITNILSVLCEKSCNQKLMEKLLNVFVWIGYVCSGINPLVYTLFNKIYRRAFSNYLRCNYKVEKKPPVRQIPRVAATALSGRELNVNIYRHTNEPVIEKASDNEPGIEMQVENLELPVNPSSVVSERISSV

Experiment [3] addresses 5-hydroxytryptamine receptor 2A (Rattus norvegicus) (UniProt P14842). The settings on record: N1E-115.
Experiment [4] addresses T2, Alpha-2A adrenergic receptor (Bos taurus) (UniProt Q28838).
T2 sequence (whole entry): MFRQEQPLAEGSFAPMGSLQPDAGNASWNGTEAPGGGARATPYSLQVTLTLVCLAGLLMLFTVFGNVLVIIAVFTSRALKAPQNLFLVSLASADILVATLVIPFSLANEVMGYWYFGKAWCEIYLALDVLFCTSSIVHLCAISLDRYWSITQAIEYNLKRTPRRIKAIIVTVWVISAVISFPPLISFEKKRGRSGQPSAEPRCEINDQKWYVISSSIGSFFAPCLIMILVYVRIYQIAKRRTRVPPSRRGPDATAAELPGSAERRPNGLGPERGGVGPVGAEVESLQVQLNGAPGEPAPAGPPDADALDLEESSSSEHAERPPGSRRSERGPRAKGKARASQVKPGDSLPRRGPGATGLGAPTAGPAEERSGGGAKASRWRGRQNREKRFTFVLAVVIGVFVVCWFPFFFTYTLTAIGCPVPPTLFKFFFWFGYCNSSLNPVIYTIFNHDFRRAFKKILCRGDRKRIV

For experiment [5], the target named is D(1A) dopamine receptor (Bos taurus) (UniProt Q95136). The settings on record: Striatum.
Chain of D(1A) dopamine receptor (Bos taurus) (Q95136 whole entry): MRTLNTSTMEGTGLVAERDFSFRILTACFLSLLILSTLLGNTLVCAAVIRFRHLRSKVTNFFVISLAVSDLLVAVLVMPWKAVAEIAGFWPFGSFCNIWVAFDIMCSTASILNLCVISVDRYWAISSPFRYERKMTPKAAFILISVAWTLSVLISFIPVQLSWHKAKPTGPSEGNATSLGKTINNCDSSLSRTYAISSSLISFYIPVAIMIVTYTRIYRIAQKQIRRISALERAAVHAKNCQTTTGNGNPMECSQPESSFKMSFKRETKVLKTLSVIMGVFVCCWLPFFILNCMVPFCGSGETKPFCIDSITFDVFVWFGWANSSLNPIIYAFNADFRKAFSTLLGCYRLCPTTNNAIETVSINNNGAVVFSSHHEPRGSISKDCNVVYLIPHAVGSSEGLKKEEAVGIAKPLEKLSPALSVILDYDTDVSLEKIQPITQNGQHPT
Experiment [6] addresses D(2) dopamine receptor (Bos taurus) (UniProt P20288). The settings on record: Striatum.
For experiment [7], the target named is T3, Alpha-1A adrenergic receptor (Bos taurus) (UniProt P18130).
T3 sequence (whole entry): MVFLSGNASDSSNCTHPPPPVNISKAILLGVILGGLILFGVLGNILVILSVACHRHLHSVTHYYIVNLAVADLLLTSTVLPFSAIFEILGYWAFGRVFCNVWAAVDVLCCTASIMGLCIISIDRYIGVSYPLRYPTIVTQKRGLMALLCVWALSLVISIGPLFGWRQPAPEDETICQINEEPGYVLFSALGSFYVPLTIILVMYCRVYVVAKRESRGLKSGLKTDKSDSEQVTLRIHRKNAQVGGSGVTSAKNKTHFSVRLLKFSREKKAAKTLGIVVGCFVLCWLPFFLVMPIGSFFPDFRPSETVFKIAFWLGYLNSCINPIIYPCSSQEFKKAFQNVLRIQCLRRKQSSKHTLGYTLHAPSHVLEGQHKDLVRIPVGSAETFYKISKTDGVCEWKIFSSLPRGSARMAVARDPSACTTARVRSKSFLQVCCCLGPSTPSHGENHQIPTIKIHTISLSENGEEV

Experiment [8] has as its target T4, 5-hydroxytryptamine receptor 1A (Homo sapiens) (UniProt P08908).
T4 sequence (whole entry): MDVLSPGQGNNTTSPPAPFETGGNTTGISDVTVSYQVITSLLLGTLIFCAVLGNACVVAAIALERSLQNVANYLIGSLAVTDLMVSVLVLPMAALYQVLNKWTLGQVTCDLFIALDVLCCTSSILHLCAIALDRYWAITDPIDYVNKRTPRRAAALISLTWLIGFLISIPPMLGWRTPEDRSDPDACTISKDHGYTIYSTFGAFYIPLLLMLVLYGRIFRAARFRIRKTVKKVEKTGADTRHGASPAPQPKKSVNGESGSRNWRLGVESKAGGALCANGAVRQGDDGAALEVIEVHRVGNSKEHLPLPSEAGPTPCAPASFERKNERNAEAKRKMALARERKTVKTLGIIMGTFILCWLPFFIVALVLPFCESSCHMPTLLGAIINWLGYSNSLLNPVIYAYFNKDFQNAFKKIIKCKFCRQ
Conditions: Sus scrofa; Frontal cortex; Membrane.

Experiment [9] concerns the target Serotonin 3 receptor (5HT3) (Mus musculus) (UniProt Q9JHJ5+P23979). The settings on record: Cortex.
For experiment [10], the system named is Rattus norvegicus. Put plainly: Inhibition of ACTH response to MK-212 by the compound (0.1 mg/Kg) in rats. The class given is functional. Put shortly: (§1)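 Male Sprague-Dawley rats (200–250 g) received compound (0, 0.1 or 1 mg/kg sc) 20 min before MK-212 sc or solvent. Rats were decapitated 30 min after MK-212, and trunk blood plasma was taken. Rat ACTH was measured by radioimmunoassay (ng/mL), as means ± SEM of eight experiments.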

The test system of experiment [11] is Rattus norvegicus. In words: Inhibition of ACTH response to MK-212 by the compound (1 mg/Kg) in rats. The format is functional. Summed up:
as §1

The test system of experiment [12] is Rattus norvegicus. In words: Inhibition of ACTH response to MK-212 by the compound (1 mg/Kg) in rats with solvent. The class given is functional. Put shortly:
as §1

Experimental findings from ChEMBL document CHEMBL1128341, “(+)-cis-4,5,7a,8,9,10,11,11a-octahydro-7H-10-methylindolo[1,7- bc][2,6]-naphthyridine: a 5-HT2C/2B receptor antagonist with low 5-HT2A receptor affinity” (1995) are described below.

The structures appear in SMILES notation.

Chain of D(2) dopamine receptor (Bos taurus) (P20288 whole entry): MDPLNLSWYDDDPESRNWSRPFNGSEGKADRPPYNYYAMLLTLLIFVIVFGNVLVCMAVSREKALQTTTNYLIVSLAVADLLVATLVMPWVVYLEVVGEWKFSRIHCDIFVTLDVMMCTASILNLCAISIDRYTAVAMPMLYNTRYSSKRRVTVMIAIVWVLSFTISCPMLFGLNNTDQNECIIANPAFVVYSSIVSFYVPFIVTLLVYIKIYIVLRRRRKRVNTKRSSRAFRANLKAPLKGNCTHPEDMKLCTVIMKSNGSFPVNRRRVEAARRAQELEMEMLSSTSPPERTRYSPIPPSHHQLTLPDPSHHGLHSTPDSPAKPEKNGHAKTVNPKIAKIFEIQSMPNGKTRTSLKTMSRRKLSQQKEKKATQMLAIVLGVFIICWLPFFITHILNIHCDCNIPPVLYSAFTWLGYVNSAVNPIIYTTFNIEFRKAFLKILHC
Chain of Serotonin 3 receptor (5HT3) (Mus musculus) (P23979 whole entry, looked up): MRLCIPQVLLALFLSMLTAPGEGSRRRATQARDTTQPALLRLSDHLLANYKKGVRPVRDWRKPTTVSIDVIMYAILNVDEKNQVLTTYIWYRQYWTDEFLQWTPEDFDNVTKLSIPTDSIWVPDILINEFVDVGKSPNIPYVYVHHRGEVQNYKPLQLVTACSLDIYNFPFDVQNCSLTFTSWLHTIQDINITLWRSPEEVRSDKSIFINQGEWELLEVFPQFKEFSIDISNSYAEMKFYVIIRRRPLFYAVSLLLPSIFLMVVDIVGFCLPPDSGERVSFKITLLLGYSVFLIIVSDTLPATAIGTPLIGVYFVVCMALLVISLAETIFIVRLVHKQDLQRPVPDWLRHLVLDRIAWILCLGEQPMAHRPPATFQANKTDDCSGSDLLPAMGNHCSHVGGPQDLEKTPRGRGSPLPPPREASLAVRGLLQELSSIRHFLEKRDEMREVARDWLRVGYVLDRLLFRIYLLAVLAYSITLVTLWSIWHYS
Chain of Serotonin 3 receptor (5HT3) (Mus musculus) (Q9JHJ5 whole entry, looked up): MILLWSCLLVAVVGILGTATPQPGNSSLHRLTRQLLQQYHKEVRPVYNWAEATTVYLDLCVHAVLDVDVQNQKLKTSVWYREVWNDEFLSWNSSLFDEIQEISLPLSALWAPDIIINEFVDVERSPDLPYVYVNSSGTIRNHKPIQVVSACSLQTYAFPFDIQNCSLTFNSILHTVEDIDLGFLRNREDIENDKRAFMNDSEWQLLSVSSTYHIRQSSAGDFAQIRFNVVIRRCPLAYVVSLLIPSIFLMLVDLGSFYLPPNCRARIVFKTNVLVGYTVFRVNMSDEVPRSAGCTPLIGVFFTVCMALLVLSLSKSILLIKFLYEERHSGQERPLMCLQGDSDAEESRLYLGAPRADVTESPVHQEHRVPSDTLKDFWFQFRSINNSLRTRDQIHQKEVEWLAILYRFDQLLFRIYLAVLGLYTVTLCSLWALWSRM
Chain of 5-hydroxytryptamine receptor 1B (Rattus norvegicus) (P28564 whole entry): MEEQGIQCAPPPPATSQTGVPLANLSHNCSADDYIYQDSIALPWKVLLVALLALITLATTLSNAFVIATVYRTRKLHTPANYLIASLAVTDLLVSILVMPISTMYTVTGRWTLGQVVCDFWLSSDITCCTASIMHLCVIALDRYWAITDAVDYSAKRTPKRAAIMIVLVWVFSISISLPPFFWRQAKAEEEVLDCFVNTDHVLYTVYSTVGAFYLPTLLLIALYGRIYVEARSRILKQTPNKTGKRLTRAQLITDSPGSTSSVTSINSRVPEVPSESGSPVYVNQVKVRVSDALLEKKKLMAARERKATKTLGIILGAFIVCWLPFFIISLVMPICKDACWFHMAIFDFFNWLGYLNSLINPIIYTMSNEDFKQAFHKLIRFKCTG
Chain of 5-hydroxytryptamine receptor 2A (Rattus norvegicus) (P14842 whole entry): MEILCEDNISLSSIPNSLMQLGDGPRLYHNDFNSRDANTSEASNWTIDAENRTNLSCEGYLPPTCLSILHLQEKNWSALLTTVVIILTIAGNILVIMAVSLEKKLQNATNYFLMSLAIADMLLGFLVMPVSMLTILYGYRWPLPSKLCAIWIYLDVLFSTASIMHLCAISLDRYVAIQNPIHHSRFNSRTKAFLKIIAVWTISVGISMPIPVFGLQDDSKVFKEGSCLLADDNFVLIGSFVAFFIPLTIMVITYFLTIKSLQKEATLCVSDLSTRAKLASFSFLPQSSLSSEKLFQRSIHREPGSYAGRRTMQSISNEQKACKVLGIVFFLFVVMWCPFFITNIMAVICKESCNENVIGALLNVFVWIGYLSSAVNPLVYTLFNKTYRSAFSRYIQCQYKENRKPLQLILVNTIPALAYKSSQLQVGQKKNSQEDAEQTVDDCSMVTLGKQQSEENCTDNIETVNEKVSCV

As to `CN1CC[C@@H]2CN3CCc4cccc(c43)[C@@H]2C1` (stereo in doubt; 8) [listing 1 of 2 here], the pKD is 4.6 in experiment [1]; 7.8 in experiment [2]; 6.2 in experiment [3]; 6.5 in experiment [4]; below 5 in [5]; below 5 in experiment [6]. Also, the values for the pKD in [7], in experiment [8] and in [9] were 5.6, 6.1 and 4.7, respectively.

Take `CN1CC[C@@H]2CN3CCc4cccc(c43)[C@@H]2C1` (stereo in doubt; 8) [listing 2 of 2 here]: the Inhibition in the experiment with Rattus norvegicus [10] stood at 165.8 ng/mL; in the experiment with Rattus norvegicus [11] it was 95.1 ng/mL; in the experiment with Rattus norvegicus [12] it was 38.5 ng/mL.

Consider `Cc1nc2sccn2c(=O)c1CCN1CCC(=C(c2ccc(F)cc2)c2ccc(F)cc2)CC1` [RITANSERIN], for which the Inhibition with Rattus norvegicus [10] worked out at 204.3 ng/mL; in the experiment on Rattus norvegicus [11] it was 95.4 ng/mL; in the experiment on Rattus norvegicus [12], 37.2 ng/mL.

On to `CN1CC[C@@H]2CN3CCc4cccc(c43)[C@@H]2C1` (stereo in doubt; 9), for which the pKD in experiment [4] was 6; in experiment [5], below 5; in experiment [6], below 5; in [7], 6; in experiment [8], below 5.

A word on the pKD: it is the negative decadic logarithm of the KD, by convention in mol/L. Read a high pKD as a low KD.
